# Compound activity (PubChem BioAssay)
# TRPC6 activator: activators of mouse TRPC6 channel. HEK293-TRPC6 membrane potential dye fluorescence; active compounds read high. Q61143. hit rate 0.13% among 310,000. B-score at 10 µM;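 active = B-score of the integrated fluorescence ratio above library mean plus 3 SD, and starting fluorescence ratio within library mean plus 5 SD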;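 also: higher score means more depolarization so channel activation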
# Target sequence (Q61143 whole entry, looked up): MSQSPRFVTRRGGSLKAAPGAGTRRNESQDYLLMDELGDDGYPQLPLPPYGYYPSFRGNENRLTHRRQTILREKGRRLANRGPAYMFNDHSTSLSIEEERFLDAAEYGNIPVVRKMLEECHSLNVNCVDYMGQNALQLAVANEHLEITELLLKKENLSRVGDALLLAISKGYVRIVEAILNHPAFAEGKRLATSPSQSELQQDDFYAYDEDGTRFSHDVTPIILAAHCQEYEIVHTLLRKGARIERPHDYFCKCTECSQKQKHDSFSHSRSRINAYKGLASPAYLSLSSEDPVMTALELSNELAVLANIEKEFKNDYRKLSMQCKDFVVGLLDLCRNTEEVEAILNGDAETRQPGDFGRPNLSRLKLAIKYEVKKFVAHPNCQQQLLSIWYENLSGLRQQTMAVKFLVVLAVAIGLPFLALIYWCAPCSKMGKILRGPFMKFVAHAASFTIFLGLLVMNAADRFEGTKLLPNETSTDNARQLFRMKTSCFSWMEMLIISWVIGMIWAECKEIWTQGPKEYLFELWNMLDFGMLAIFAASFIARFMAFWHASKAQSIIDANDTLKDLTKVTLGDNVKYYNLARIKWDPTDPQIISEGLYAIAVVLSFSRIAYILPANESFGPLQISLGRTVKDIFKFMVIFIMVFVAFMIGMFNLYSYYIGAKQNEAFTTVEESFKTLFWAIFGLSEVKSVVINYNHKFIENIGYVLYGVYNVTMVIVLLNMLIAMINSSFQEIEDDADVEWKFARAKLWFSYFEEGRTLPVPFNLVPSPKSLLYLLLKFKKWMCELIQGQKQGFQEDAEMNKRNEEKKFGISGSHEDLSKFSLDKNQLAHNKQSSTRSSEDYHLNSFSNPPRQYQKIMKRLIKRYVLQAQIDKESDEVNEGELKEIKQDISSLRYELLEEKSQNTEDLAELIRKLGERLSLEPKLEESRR
# TRPC4 agonist: opens the mouse TRPC4 cation channel. Q9QUQ5. HEK293 TRPC4beta/mu-opioid, Fluo4 calcium fluorescence; active compounds read high. B-score at 10 µM. hit rate 0.49% among 310,000;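 active = B-score above 5 SD of library B-scores, and initial fluorescence ratio not above library mean plus 5 SD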;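 also: positive B-score marks a calcium rise read as TRPC4 activation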
#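 Assay system: HEK293 cells stably co-expressing mouse TRPC4beta and mu-opioid receptor / Timing: Fluo4 dye loading 45 min at room temperature, 110 s recording / Signal: Fluo4 calcium-sensitive dye fluorescence, kinetic, 1 Hz baseline / Read-out: integrated baseline-normalised fluorescence ratio, converted to per-well B score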
# TRPC4 inh: TRPC4 (mouse) channel inhibition; hit rate 0.39% among 300,000; B-score at 10 µM; HEK293 TRPC4beta/mu-opioid, DAMGO-evoked Fluo4 calcium flux; active compounds read low; Q9QUQ5; AID 2247;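 active = B-score over 3 SD under the library average, no early fluorescence shift, positive overall ratio signal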
#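 Assay system: HEK293 cells with stable TRPC4beta plus mu-opioid receptor expression; Probe or stimulus: DAMGO in two steps, submaximal then maximal; Dosing: single-point compound dosing; Measured by: Fluo4 calcium-dye fluorescence, kinetic read; Read-out basis: B score from integrated Fluo4 fluorescence ratio.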
# TRPC6 inhibitor: blocks the mouse TRPC6 cation channel; Q61143; B-score at 10 µM; HEK293-TRPC6, membrane potential dye, ACh-evoked depolarization; active compounds read low; AID 2553; hit rate 1.1% among 310,000;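 active = B-score under library mean minus 3 SD, initial fluorescence not abnormally high, positive integrated signal ratio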;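 also: B-score derived from integrated fluorescence ratio over the kinetic read; more negative B-score means stronger inhibition of depolarization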
# TRPC4 potent: TRPC4 (mouse) allosteric potentiation | Q9QUQ5 | hit rate 0.42% among 310,000 | B-score at 10 µM | HEK293 TRPC4beta/mu-opioid, DAMGO EC20, Fluo-4 Ca2+ flux; active compounds read high;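 active = B-score of calcium response area above 5 SD of library B-scores, with initial fluorescence ratio within 5 SD of library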;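 also: B-score of integrated fluorescence ratio over time as area under calcium response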
# TRPC4 sel inh 2: second check of whether TRPC6 inhibitors also affect mouse TRPC4; shares compounds with TRPC6 inhibitor; HEK293 TRPC4/MOR, membrane potential dye fluorescence; channel activated by saturating DAMGO dose; inhibition, % at 10 µM; hit rate 42% among 920; AID 2776;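 active = compounds whose fluorescence signal differed from control wells by over 3 SD, either direction, in both duplicate plates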
# TRPC4 spec: tests whether TRPC6 inhibitors also affect mouse TRPC4; shares compounds with TRPC6 inhibitor; HEK293 TRPC4/mu-opioid, membrane potential fluorescence; activity change, negative = inhibition, % at 10 µM; hit rate 61% among 920; AID 2777;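 active = rise or fall in signal beyond 3 SD of buffer-only wells in both replicate plates, either sign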;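 also: integrated kinetic ratio of fluorescence range over baseline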
# HEK293 MPD ctr 2-1: parental HEK293 nonspecific activity of TRPC6 inhibitors, second screen | shares compounds with TRPC6 inhibitor | parental HEK293 membrane potential dye fluorescence; maximal acetylcholine challenge after compound addition | signal change vs control, % at 10 µM | hit rate 31% among 920;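 active = membrane potential signal moving either way by over 3 SD of the maximum-effect control, in both duplicate plates, meaning non-specific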
# HEK293 MPD ctr-1: checks TRPC6 inhibitor effects in parental HEK293 cells; shares compounds with TRPC6 inhibitor; hit rate 60% among 920; membrane potential signal change, % at 10 µM; parental HEK293 membrane potential dye fluorescence;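 active = membrane potential signal shifting up or down by more than 3 SD of buffer-only wells, on both duplicate plates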
# HEK293 MPD ctr-2: counter-screen for TRPC6 modulators: effect in parental HEK293 cells | shares compounds with TRPC6 inhibitor | membrane potential dye fluorescence | membrane potential signal change, % at 10 µM | hit rate 51% among 2,400;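 active = membrane potential signal moves up or down beyond 5 SD from buffer-only wells, on both duplicate plates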
# HEK293 MPD ctr 2-2: second check of TRPC6 modulator effects in parental HEK293 cells; shares compounds with TRPC6 inhibitor; membrane potential dye fluorescence; after compound, maximal acetylcholine stimulation; inhibition, % at 10 µM; hit rate 14% among 2,400; AID 488926;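 active = membrane potential signal drops by more than 5 SD from the mean control signal, in both duplicate plates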;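 also: plate controls were acetylcholine ECmax control wells for no effect and buffer only wells for full effect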
# TRPC4 ctr mod: selectivity of TRPC6 modulators against mouse TRPC4; shares compounds with TRPC6 inhibitor; HEK293 TRPC4/mu-opioid, membrane potential fluorescence; percent change from control (negative = decrease, positive = increase), % at 10 µM; hit rate 69% among 2,400; AID 488927;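 active = membrane potential signal moved up or down beyond 5 SD of buffer control wells, in both duplicate plates, actives on both sides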;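 also: plate controls were assay buffer wells for no effect and DAMGO maximal-effect wells for full effect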
# TRPC4/MOR inh 2: second check of whether TRPC6 modulators also affect mouse TRPC4 | hit rate 55% among 2,400 | shares compounds with TRPC6 inhibitor | HEK293 TRPC4/mu-opioid, membrane potential dye fluorescence; stimulated with maximal-effect DAMGO | inhibition, % at 10 µM;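 active = drop in membrane potential signal beyond 5 SD of the control wells in both duplicate plates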;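 also: TRPC4 counter screen for TRPC6 hits run under conditions tuned for TRPC6 not TRPC4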
# TRPC6 block conf: confirmation of mouse TRPC6 inhibitors; shares compounds with TRPC6 inhibitor; HEK293-TRPC6, membrane potential dye, ACh-evoked depolarization; inhibition, % at 10 µM; hit rate 43% among 3,300;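 active = fluorescence ratio falls more than 5 SD below the full-stimulation control mean, in both duplicate runs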;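 also: integrated fluorescence ratio of peak minus minimum over baseline after agonist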
# TRPC6 act confirm: mouse TRPC6 activator confirmation; shares compounds with TRPC6 inhibitor; HEK293-TRPC6 membrane potential dye fluorescence, FDSS; AID 488961; activation, % at 10 µM; hit rate 11% among 2,800;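 active = ratio signal rise beyond 5 SD above unstimulated control wells' mean, seen in both duplicate runs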;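 also: plate controls were buffer EC0 wells for no effect and acetylcholine ECmax response for full effect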
# * hit, by the source's call; i = inactive; / = not tested or not shown. A selection: hits, their analogues and other compounds. The true share with any hit is near 2.3%.
SMILES,TRPC6 activator,TRPC4 agonist,TRPC4 inh,TRPC6 inhibitor,TRPC4 potent,TRPC4 sel inh 2,TRPC4 spec,HEK293 MPD ctr 2-1,HEK293 MPD ctr-1,HEK293 MPD ctr-2,HEK293 MPD ctr 2-2,TRPC4 ctr mod,TRPC4/MOR inh 2,TRPC6 block conf,TRPC6 act confirm
CCCCN(CC)CCNC(=O)C1CCN(S(=O)(=O)c2cccc3nsnc23)CC1,i,i,i,i,i,/,/,/,/,/,/,/,/,/,/
Cc1cccn2c(=O)c3cc(C(=O)NCCN4CCOCC4)c(=N)n(Cc4ccc(F)cc4)c3nc12,i,i,i,-5.6*,i,/,/,/,/,i,94%*,i,i,i,i
COC(=O)c1c(C)cc(C)n2c1nc1ccccc12,i,i,i,-6.8*,i,i,-20%*,i,-334%*,/,/,/,/,64%*,i
OCCNCc1cc(Br)ccc1OCc1ccc(Cl)cc1,i,i,i,-5.7*,i,/,/,/,/,102%*,i,17%*,89%*,45%*,/
Cc1ccc(C(=O)N2CCN(c3ccccc3Cl)CC2)cc1[N+](=O)[O-],i,i,i,i,i,/,/,/,/,/,/,/,/,/,/
CC1CC(OC(=O)C(O)c2ccccc2)CC(C)(C)N1C (stereo not given),i,i,i,-5.7*,i,/,/,/,/,i,i,8.5%*,i,56%*,i
O=C1CNC(=S)N1CCCc1ccccc1,i,i,i,i,i,/,/,/,/,/,/,/,/,/,/
CC(=O)c1cc(F)c(N2CCN(C(=O)COc3ccc(F)cc3)CC2)cc1C,i,i,i,-5.7*,i,/,/,/,/,i,i,10%*,i,i,i
COCCCn1c(SCC(=O)c2ccccc2)nc2ccccc2c1=O,i,i,i,i,i,/,/,/,/,/,/,/,/,/,/
Cc1cccn2cc(-c3ccc4c(c3)NC(=O)CO4)nc12,i,i,i,-5.9*,i,/,/,/,/,-84%*,i,-16%*,i,i,i
Cc1nnc(Nc2ccccn2)c2ccccc12,i,i,i,-5.7*,i,/,/,/,/,-219%*,58%*,-36%*,46%*,63%*,i
CC(=O)N1CCN(Cc2nc(C(c3ccccc3)c3ccccc3)no2)CC1,i,i,i,i,i,/,/,/,/,/,/,/,/,/,/
O=C(N/N=C/c1ccc([N+](=O)[O-])s1)c1ccccc1,i,i,i,-6*,i,/,/,/,/,i,i,i,i,i,i
CC(=O)Nc1ccc(Nc2ccc3c4c(cc(=O)n3C)-c3ccccc3C(=O)c24)cc1,i,i,i,i,i,/,/,/,/,/,/,/,/,/,/
CC(C)c1ccc(S(=O)(=O)N2CCN(C(=O)C3CC3C)CC2)cc1 (stereo not given),16*,i,i,-10*,i,/,/,/,/,i,i,17%*,i,112%*,145%*
COc1ccc(N2CCN(C(=O)c3ccccc3F)CC2)c([N+](=O)[O-])c1,i,i,i,i,i,/,/,/,/,/,/,/,/,/,/
O=C(NCC(=O)N(c1ccc2c(c1)OCCO2)C(C(=O)NC1CCCC1)c1ccco1)c1ccco1 (stereo not given),i,i,i,-7.7*,i,i,1.1%*,i,0.7%*,/,/,/,/,62%*,/
CCCN(CCC)c1nc(-c2ccccn2)nc2ccccc12,i,i,i,-5.5*,i,/,/,/,/,i,78%*,i,68%*,76%*,i
Cc1cccnc1NC(=O)c1c(O)c2ccccc2n(C)c1=O,i,i,i,-6.9*,i,i,-13%*,i,-144%*,/,/,/,/,i,i
O=C(NC1CCCCC1)C(c1ccccc1)N(Cc1ccco1)C(=O)Cn1cnc2ccccc21 (stereo not given),17*,i,i,i,i,/,/,/,/,277%*,i,119%*,i,i,109%*
Cc1ccc(S(=O)(=O)Nc2ccccc2C(=O)N2CCN(C)CC2)cc1,i,i,i,i,i,/,/,/,/,/,/,/,/,/,/
c1cc[n+](CCC[n+]2ccccc2)cc1,i,i,i,i,i,/,/,/,/,/,/,/,/,/,/
Cc1cccc(C)c1OCCNC(=O)c1ccc2ccccc2n1,12*,i,i,-13*,i,/,/,/,/,150%*,i,i,44%*,91%*,78%*
CCc1cccc2c1Sc1ccccc1CC2N1CCNCC1 (stereo not given),i,i,i,-5.5*,i,/,/,/,/,i,i,i,70%*,50%*,i
Cc1sc(NC(=O)c2sc3nc4c(C)cccc4cc3c2N)c(C#N)c1C,13*,i,i,i,i,/,/,/,/,i,i,13%*,i,i,i
CCN(CC)c1ccc(-c2n[nH]c(=S)n2-c2ccccc2)cc1,i,i,i,i,i,/,/,/,/,/,/,/,/,/,/
OC(CC#CCN1CCCC1)(c1ccccc1)c1ccccc1,i,i,i,-5.3*,i,/,/,/,/,114%*,63%*,15%*,i,65%*,/
CCCCN(CC)C(=O)c1oc2ccc(S(=O)(=O)N3CCCC3)cc2c1C,i,i,i,i,i,/,/,/,/,/,/,/,/,/,/
O=c1c(Cc2ccc(F)cc2)c(O)ccn1Cc1ccc(F)cc1,i,i,i,i,i,/,/,/,/,/,/,/,/,/,/
